Laboratory results published in ChEMBL document CHEMBL4680269, “N-benzylpiperidinol derivatives as novel USP7 inhibitors: Structure-activity relationships and X-ray crystallographic studies” (Eur J Med Chem, 2020).
The source made the active and inactive calls. No cut-off for these calls is given here.

Experiments:
[1] = system: HCT-116; assay: Antiproliferative activity against human HCT-116 cells assessed as reduction in cell viability incubated for 3 days by cell-titer glo assay; assay type: functional, cell-based; conditions: HCT-116, 72 h
Summary of the method: (§1)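 Cells seeded in 96-well plates (RS4;11 5000 cells/well; HCT-116, Huh7, K562, NB4 2000 cells/well), dosed after 24 h with a range of compound concentrations for 3 days. Viability read by CellTiter-Glo luminescence; IC50 from curve fitting.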

[2] = system: Huh-7; assay: Antiproliferative activity against human HuH-7 cells assessed as reduction in cell viability incubated for 3 days by cell-titer glo assay; assay type: functional, cell-based; conditions: Huh-7, 72 h; summary of the method: as §1
[3] = biological target: Ubiquitin carboxyl-terminal hydrolase isozyme L1 (Homo sapiens) (UniProt P09936); assay: Inhibition of UCH-L1 (unknown origin) at 20 uM
Ubiquitin carboxyl-terminal hydrolase isozyme L1 (Homo sapiens), sequence (P09936 whole entry, looked up): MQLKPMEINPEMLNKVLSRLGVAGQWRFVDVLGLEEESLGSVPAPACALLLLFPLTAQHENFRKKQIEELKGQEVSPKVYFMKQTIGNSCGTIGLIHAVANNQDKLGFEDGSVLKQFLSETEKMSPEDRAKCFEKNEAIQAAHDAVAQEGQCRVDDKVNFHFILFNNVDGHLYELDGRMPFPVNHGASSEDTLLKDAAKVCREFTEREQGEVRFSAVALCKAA

[4] = Antiproliferative activity against human K562 cells assessed as reduction in cell viability incubated for 3 days by cell-titer glo assay; assay type: functional, cell-based; conditions: K562, 72 h; summary of the method: as §1
[5] = biological target: Ubiquitin carboxyl-terminal hydrolase 11 (Homo sapiens) (UniProt P51784); assay: Inhibition of USP11 (unknown origin) at 20 uM
Ubiquitin carboxyl-terminal hydrolase 11 (Homo sapiens), sequence (P51784 whole entry): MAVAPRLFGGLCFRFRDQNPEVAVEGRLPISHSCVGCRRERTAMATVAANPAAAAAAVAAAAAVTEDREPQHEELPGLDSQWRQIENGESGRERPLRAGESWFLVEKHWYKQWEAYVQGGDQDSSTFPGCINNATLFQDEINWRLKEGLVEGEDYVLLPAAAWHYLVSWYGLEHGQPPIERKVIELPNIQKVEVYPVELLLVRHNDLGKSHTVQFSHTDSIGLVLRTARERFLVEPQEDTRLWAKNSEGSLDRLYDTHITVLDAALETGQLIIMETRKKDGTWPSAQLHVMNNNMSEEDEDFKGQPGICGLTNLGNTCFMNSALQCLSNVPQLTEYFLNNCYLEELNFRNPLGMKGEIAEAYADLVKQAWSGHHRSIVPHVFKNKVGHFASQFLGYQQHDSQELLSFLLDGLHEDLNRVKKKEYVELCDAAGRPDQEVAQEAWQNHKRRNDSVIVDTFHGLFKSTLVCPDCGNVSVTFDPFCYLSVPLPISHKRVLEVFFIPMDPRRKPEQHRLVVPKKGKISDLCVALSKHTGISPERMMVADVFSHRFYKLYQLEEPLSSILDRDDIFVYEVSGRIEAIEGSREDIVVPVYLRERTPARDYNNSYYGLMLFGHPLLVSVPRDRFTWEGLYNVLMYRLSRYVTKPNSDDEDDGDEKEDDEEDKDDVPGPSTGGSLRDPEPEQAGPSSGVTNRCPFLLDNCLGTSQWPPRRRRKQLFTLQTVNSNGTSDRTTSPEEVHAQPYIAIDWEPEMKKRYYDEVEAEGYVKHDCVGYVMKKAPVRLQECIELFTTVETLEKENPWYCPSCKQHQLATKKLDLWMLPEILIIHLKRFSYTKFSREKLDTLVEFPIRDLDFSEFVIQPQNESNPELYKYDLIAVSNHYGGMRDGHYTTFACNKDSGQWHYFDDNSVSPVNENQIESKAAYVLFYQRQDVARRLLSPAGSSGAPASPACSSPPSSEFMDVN

[6] = biological target: T1, Ubiquitin carboxyl-terminal hydrolase 2 (Homo sapiens) (UniProt O75604); assay: Inhibition of USP2 (unknown origin) at 20 uM
T1 sequence (whole entry): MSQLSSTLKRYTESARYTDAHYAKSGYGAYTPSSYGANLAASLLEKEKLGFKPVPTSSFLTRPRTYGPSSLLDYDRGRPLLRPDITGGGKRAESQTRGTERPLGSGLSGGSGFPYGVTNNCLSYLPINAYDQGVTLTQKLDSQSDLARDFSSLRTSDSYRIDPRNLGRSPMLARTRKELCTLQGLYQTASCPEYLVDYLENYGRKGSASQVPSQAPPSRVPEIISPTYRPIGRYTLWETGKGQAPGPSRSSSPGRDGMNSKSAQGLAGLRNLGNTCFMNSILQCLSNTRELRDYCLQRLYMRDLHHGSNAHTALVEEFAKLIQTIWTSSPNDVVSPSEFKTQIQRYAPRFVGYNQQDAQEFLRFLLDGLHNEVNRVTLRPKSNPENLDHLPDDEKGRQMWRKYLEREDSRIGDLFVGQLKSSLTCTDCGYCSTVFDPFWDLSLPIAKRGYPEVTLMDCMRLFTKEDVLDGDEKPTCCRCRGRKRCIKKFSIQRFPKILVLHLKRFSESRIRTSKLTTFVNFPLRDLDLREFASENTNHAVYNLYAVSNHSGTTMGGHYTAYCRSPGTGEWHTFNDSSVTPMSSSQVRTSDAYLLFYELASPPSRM

[7] = biological target: T2, Ubiquitin carboxyl-terminal hydrolase 28 (Homo sapiens) (UniProt Q96RU2); assay: Inhibition of USP28 (unknown origin) at 20 uM
T2 sequence (whole entry): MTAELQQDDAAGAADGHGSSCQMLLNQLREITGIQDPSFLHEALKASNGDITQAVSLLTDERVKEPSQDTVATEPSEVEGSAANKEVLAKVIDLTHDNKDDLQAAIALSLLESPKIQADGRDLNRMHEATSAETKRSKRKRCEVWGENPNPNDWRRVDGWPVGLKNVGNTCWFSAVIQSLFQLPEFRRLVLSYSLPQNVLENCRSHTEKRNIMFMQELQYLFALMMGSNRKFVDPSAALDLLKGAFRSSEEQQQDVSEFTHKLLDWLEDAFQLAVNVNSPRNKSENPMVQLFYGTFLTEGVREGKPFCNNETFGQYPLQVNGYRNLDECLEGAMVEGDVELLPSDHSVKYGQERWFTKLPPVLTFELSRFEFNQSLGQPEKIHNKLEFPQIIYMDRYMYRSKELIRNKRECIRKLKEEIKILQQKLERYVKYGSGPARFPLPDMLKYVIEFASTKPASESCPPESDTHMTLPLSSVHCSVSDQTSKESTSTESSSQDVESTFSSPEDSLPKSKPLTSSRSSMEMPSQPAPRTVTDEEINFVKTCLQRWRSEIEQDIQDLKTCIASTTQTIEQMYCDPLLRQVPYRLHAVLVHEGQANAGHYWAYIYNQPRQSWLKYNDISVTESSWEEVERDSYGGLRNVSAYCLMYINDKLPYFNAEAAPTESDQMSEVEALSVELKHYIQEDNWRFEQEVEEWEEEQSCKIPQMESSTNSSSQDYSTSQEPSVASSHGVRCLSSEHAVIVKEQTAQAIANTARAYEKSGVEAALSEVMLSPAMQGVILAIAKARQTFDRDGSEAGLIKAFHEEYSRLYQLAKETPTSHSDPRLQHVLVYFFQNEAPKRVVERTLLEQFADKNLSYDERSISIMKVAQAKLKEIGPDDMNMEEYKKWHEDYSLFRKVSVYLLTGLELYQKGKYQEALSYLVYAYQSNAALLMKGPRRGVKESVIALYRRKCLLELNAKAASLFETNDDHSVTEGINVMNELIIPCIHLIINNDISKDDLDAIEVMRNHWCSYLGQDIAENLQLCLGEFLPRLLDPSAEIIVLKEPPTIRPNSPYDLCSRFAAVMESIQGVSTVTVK

[8] = biological target: T3, Ubiquitin carboxyl-terminal hydrolase isozyme L5 (Homo sapiens) (UniProt Q9Y5K5); assay: Inhibition of UCH-L5 (unknown origin) at 20 uM
T3 sequence (whole entry): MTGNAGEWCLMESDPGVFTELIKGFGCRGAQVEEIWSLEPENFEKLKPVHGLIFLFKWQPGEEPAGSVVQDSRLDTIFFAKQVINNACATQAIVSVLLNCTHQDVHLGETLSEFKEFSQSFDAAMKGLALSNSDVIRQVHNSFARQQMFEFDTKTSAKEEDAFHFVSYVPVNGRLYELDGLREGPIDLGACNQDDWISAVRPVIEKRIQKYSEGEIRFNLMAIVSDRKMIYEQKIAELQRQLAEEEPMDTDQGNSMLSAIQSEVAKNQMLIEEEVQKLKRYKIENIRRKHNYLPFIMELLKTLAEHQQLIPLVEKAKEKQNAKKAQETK

[9] = system: LNCaP; assay: Antiproliferative activity against human LNCaP cells assessed as reduction in cell viability incubated for 6 days by cell-titer glo assay; assay type: functional, cell-based; conditions: 144 h
Summary of the method: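 LNCaP seeded at 2500 cells/well in 96-well plates, treated 24 h later with a range of compound concentrations for 6 days. Viability by CellTiter-Glo; IC50 from curve fitting.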

[10] = system: RS4-11; assay: Antiproliferative activity against human RS4-11 cells assessed as reduction in cell viability incubated for 3 days by cell-titer glo assay; assay type: functional, cell-based; conditions: RS4-11, 72 h; summary of the method: as §1
[11] = system: NB-4; assay: Antiproliferative activity against human NB-4 cells assessed as reduction in cell viability incubated for 3 days by cell-titer glo assay; assay type: functional, cell-based; conditions: NB-4, 72 h; summary of the method: as §1
[12] = biological target: T4, Ubiquitin carboxyl-terminal hydrolase 25 (Homo sapiens) (UniProt Q9UHP3); assay: Inhibition of USP25 (unknown origin) at 20 uM
T4 sequence (whole entry): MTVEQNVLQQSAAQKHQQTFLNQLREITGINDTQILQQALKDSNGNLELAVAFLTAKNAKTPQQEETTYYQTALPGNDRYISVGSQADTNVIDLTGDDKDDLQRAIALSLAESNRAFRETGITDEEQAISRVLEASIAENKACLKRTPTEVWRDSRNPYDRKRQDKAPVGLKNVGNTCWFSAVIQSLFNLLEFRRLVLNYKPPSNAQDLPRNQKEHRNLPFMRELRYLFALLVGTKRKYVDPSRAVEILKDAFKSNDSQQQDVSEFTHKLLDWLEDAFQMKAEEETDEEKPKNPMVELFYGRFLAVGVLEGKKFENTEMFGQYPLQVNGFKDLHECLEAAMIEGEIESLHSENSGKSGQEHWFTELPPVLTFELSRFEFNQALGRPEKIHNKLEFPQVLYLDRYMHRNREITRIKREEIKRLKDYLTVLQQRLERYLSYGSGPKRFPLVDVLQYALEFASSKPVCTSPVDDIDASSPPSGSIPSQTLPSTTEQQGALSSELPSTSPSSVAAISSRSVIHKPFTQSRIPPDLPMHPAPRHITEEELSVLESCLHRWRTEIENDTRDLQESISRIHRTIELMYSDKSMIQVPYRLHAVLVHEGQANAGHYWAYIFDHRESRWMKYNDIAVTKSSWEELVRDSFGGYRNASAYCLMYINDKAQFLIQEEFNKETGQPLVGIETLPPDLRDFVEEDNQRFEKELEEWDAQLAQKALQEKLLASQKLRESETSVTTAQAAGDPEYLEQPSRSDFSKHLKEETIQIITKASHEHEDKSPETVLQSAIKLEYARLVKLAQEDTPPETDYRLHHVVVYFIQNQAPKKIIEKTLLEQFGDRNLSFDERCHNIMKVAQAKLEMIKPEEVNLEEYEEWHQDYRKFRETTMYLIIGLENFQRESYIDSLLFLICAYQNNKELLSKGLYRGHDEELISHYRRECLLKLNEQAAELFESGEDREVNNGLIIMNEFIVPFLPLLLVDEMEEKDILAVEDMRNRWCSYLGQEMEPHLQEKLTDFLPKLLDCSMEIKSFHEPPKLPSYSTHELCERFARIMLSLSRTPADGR

Q: Which IC50 [1] does the source give for `C[C@H](CC(=O)N1CCC(O)(Cn2cnc3c(-c4ccc(CN)cc4)n(C)nc3c2=O)CC1)c1ccccc1` here?
A: The IC50 was > 50 µM.

Q: What about the IC50 [2] of the same compound?
A: The IC50 was 10.7 µM.

Q: And the inhibition [3]?
A: Its inhibition is “inactive”.

Q: What about the IC50 [4] of the same compound?
A: Its IC50 is 24.1 µM.

Q: And the inhibition [5]?
A: Its inhibition is “inactive”.

Q: And the inhibition [6]?
A: The inhibition was “inactive”.

Q: And the inhibition [7]?
A: Its inhibition is “inactive”.

Q: And the inhibition [8]?
A: Its inhibition is “inactive”.

Q: What about the IC50 [9] of the same compound?
A: The IC50 was 0.0201 µM.

Q: And the IC50 [10]?
A: Its IC50 is 0.0069 µM.

Q: What about the IC50 [11] of the same compound?
A: Its IC50 is > 50 µM.

Q: And the inhibition [12]?
A: The inhibition was “inactive”.
